Screening results (PubChem)
This is a sample that favours compounds with a hit; in the whole collection about 1.9% have one here.
ARFGAP1 inhibitor: inhibits rat ARF GTPase activating protein 1; actives 0.26% (n = 360,000); Arfgap1-stimulated ARF1 GTP hydrolysis, GDP FP detection; AID 651572; inhibition, % at 16.5 µM; Q62848;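 active means inhibition above a per-plate limit, mean inhibition of low control wells plus 3 SD, cut at about 25% in these data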;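 further: 0% = DMSO wells with enzyme and 100% = wells lacking Arfgap1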
Target sequence (Q62848 1-136 limits assumed): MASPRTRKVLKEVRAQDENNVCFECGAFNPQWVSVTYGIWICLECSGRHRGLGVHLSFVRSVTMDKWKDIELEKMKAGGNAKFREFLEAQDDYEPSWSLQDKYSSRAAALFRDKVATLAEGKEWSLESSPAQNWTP
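Assay system: purified rat His6-Arfgap1 residues 1-136 (GAP domain); Reagent: human Δ17 ARF1 bound to GTP; Dosing: 16.5 µM single point, 1.26% DMSO; Times: GTP hydrolysis reaction 2 h at 25 °C; Signal: FP, GDP Alexa 633 tracer displaced from anti-GDP antibody, 620/688 nm; Measure: % inhibition from polarization.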
ASAP1 GAP inh: ASAP1 ArfGAP inhibition; Q9ULH1; inhibition, % at 16.5 µM; actives 0.19% (n = 360,000); ASAP1-stimulated ARF1 GTP hydrolysis, GDP FP detection; AID 624377; in the data active means inhibition above about 25%;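 further: 0% = vehicle with enzyme and substrate and 100% = no enzyme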
FGF22 binding: binders of recombinant human FGF22 by thermal shift. activity (Tm shift, normalised), % at 9.99 µM. SYPRO orange fluorescence; percent of sucrose octasulfate shift, DMSO zero. Q9HCT0. actives 1.5% (n = 340,000). AID 651658;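 active means mean Tm shift, scaled 0 neutral to 100 positive control, at about 1.3% or above, every replicate too, limit read from the data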
Target sequence (Q9HCT0 whole entry, looked up): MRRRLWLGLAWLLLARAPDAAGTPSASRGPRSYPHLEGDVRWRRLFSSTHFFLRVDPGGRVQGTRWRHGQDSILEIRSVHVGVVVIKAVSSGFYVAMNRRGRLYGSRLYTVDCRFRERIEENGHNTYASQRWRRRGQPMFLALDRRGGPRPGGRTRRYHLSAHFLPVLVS
Rtt109 HAT inh: blocks Candida albicans Rtt109/Vps75 acetyltransferase activity | AID 540336 | inhibition, % at 34.9 µM | Q5AAJ8 | purified Rtt109/Vps75, ThioGlo CoA-SH fluorescence, 4 h | actives 0.16% (n = 330,000);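 active means inhibition of at least 50% in every replicate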
Efflux pump inh: inhibitors of Candida antifungal efflux pumps expressed in yeast; actives 0.44% (n = 330,000); inhibition, % at 10 µM; S. cerevisiae Candida pump triplex, Nile Red efflux; AID 485275;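 active means plate passing quality check with inhibition over a set limit, or well fluorescence over plate mean plus 4 SD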;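 further: Nile Red retained in pooled yeast measured as flow cytometry median fluorescence; 0% = buffer negative control and 100% = Enniatin B positive control; higher means more Nile Red kept so more efflux inhibition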
Starred values were filed as active, the others as inactive.

For O=C(Nc1nnc(S(=O)(=O)N2CCCCCC2)s1)c1ccccc1Br the results were ARFGAP1 inhibitor -1.5, ASAP1 GAP inh -7.1, FGF22 binding 0.1, Rtt109 HAT inh -9.9 and Efflux pump inh 0.1.
Screening CCN(CC)S(=O)(=O)c1ccc(Cl)c(NC(=O)c2ccccc2C)c1 returned ARFGAP1 inhibitor -1.7, ASAP1 GAP inh 2.4, Rtt109 HAT inh -2.7 and Efflux pump inh 0.3.
Screening CCCc1ccc(/C=C2\C(=O)c3ccccc3C(O)=C2C(=O)OCC)cc1 returned Efflux pump inh 1.9*.
For CCOC(=O)C1CCN(S(=O)(=O)c2ccc3c(c2)CC(C)N3C(=O)C2CCC2)CC1 (configuration not stated) the results were ARFGAP1 inhibitor -8.7, ASAP1 GAP inh 2.1, FGF22 binding -0.1, Rtt109 HAT inh 53.5* and Efflux pump inh 0.1.
Screening O=C(O)c1ccc(-n2[nH]c3c(c2=O)CCCC3)cc1 returned ARFGAP1 inhibitor 3.2, ASAP1 GAP inh -2.5, FGF22 binding 43.3*, Rtt109 HAT inh -10.2 and Efflux pump inh 0.0.
Screening CC1=NN(c2ccccc2)C(=O)/C1=C\c1ccc(Oc2ccc([N+](=O)[O-])cc2[N+](=O)[O-])cc1 returned ARFGAP1 inhibitor 24.7*, ASAP1 GAP inh 12.7, FGF22 binding 42.0, Rtt109 HAT inh 2.7 and Efflux pump inh -0.1.
For CSc1cccc(CN2CCCC(CNC(=O)c3ccc(F)cc3)C2)c1 (configuration not stated) the results were ARFGAP1 inhibitor 3.8, ASAP1 GAP inh 6.8, FGF22 binding 0.4, Rtt109 HAT inh 5.3 and Efflux pump inh -0.1.
`N=c1sccn1CC(=O)Nc1ccc(S(N)(=O)=O)cc1` gave ARFGAP1 inhibitor 2.1, ASAP1 GAP inh -0.7, FGF22 binding -0.3, Rtt109 HAT inh -13.0 and Efflux pump inh 0.1.
COc1ccc(-c2csc(NC(=O)c3ccc(OCC(=O)N4CCOCC4)c(OC)c3)n2)cc1OC was read as ARFGAP1 inhibitor 22.0, ASAP1 GAP inh 12.8, FGF22 binding 44.0*, Rtt109 HAT inh 10.1 and Efflux pump inh 0.2.
For CCCn1c(-c2cccnc2Cl)nc2cc(Cl)c(Cl)cc21 the results were ARFGAP1 inhibitor 11.6, ASAP1 GAP inh -5.3, FGF22 binding -0.3, Rtt109 HAT inh -11.4 and Efflux pump inh 0.1.
`O=C(N/N=C/c1cccs1)c1cc(-c2ccc3ccccc3c2)n[nH]1` gave ARFGAP1 inhibitor -6.0, ASAP1 GAP inh 7.3, Rtt109 HAT inh 14.1 and Efflux pump inh 0.1.
For C=CCN(CC=C)C(=S)NC(=O)Cc1cccc2ccccc12 the results were ARFGAP1 inhibitor -2.6, ASAP1 GAP inh -3.0, FGF22 binding 43.4*, Rtt109 HAT inh 7.0 and Efflux pump inh 0.1.
NS(=O)(=O)c1ccc(NCc2cnc3ccccc3n2)cc1 was read as ARFGAP1 inhibitor -2.1, ASAP1 GAP inh 6.2 and FGF22 binding 42.9*.
Screening COCc1[nH]nc2c1C(c1ccc(F)cc1)N(c1ccccc1)C2=O (configuration not stated) returned ARFGAP1 inhibitor 11.4, ASAP1 GAP inh 6.5 and FGF22 binding 42.1.
`COc1ccc(C(Nc2ccccn2)c2c(NC(=O)c3ccco3)sc(C)c2C)cc1OC` (configuration not stated) gave ARFGAP1 inhibitor 7.4, ASAP1 GAP inh 12.2, FGF22 binding 43.9*, Rtt109 HAT inh 3.0 and Efflux pump inh 0.0.
Cn1c(Cc2ccccc2)nnc1SCC(=O)Nc1ccc2c(c1)OCCO2 was read as FGF22 binding 0.5, Rtt109 HAT inh 2.3 and Efflux pump inh -0.2.
Screening CCOC(=O)c1ccc(N(C(=O)c2cnccn2)C(C(=O)NC2CCCCC2)c2cn(C)nc2C)cc1 (configuration not stated) returned ARFGAP1 inhibitor 13.0, ASAP1 GAP inh -2.5, Rtt109 HAT inh 5.5 and Efflux pump inh 0.0.
`COc1cccc(CN2CCN(C(=O)Nc3ccc([N+](=O)[O-])cc3)CC2)c1` gave ARFGAP1 inhibitor 9.7, ASAP1 GAP inh 13.1, FGF22 binding 43.0*, Rtt109 HAT inh 1.2 and Efflux pump inh -0.1.
For CC1Cc2cc(S(=O)(=O)N3CCC(C(=O)N(C)Cc4ccco4)CC3)ccc2N1C(=O)C1CCC1 (configuration not stated) the results were ARFGAP1 inhibitor 18.0, ASAP1 GAP inh 4.0, FGF22 binding -0.1, Rtt109 HAT inh 50.2* and Efflux pump inh -0.1.
NC(=O)Nc1ccc(C(=O)OCC(=O)NCc2ccc3c(c2)OCO3)cc1 was read as ARFGAP1 inhibitor -14.7, ASAP1 GAP inh 9.0, FGF22 binding 0.1, Rtt109 HAT inh 1.9 and Efflux pump inh 0.0.
